From PubChem BioAssay
UPR CHOP act: activators of apoptotic CHOP UPR arm, primary screen, cell-based, CHO-CHOP luciferase reporter, luminescence, uHTS; UPR activation; percent of tunicamycin response over DMSO baseline; activation, % at 10 µM; 0.34% of 330,000 active;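 active = at 10 µM dose, activation of 40% or more, normalized to positive control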
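assay system = CHO CHOP reporter cells | amount = 500 CHO-CHOP cells per well | buffer or medium = F12 with 10% FBS | incubation = 16-18 h cell attachment, then 6 h compound exposure, 37 °C | detection = luminescence read with Steady-Glo | read-out = percent activation relative to tunicamycin control | controls = tunicamycin high control, DMSO low control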
HCV NS3 hel inh: inhibitors of HCV NS3 helicase, primary screen, biochemical, Cy5 molecular beacon fluorescence; inhibition, % at 10.9 µM; Hepatitis C virus NS3 helicase; NS3 helicase DNA unwinding; 0.56% of 290,000 active;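 active = inhibition above the mean of all tested compounds plus 3 SD, set per campaign, cut at about 35% in these data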
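System: Hepatitis C virus NS3 helicase domain fragment enzyme | Reagent: Annealed dual-labelled DNA beacon duplex, ATP-started | Compound dosing: 10.9 µM single point, 0.8% DMSO | Incubation: 1 h reaction at 25 °C, ATP-initiated | Technique: Cy5 fluorescence | Evaluation: Percent inhibition from t60/t0 fluorescence ratio | Benchmarks: Low DMSO, high thioflavine S at 110 µM | Replication: Singlicate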
CHOP inhibitor: inhibitors of CHOP promoter induction, primary screen, cell-based, unfolded protein response, luciferase reporter; 3.8% of 220,000 active; inhibition, % at 10 µM; AID 2732, 2010; CHO-K1 CHOP-promoter luciferase, tunicamycin-induced, 15-18 h;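 active = compounds that reduced the stress-induced luciferase reporter signal by more than about 70% of percent inhibition, limit read from the data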
PfM18AAP inh: PfM18AAP inhibitors, malaria aminopeptidase, primary screen, biochemical, QFRET, recombinant enzyme; M18 aspartyl aminopeptidase (Plasmodium falciparum 3D7); 1.2% of 290,000 active; H-Glu-NHMec fluorogenic cleavage; inhibition, % at 7.35 µM;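 active = inhibition above the campaign mean inhibition over all tested compounds plus 3 SD, cut at about 28% in these data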
XBP1 UPR activ: activators of adaptive XBP1 UPR arm, primary screen, cell-based, CHO-XBP1 luciferase reporter, luminescence, uHTS | 0.33% of 330,000 active | AID 463104, 2010 | activation, % at 20 µM | IRE1-XBP1 UPR activation; percent of tunicamycin response, DMSO as zero;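 active = versus positive control, 20 µM dose yields 30% or more activation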
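Assay system: CHO-XBP1 luciferase reporter cells; Schedule: 6 h treatment, 37 °C; Detection: glow luminescence from Steady-Glo reagent; Benchmarks: high control tunicamycin 10 µg/mL final, low control DMSO vehicle only.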
p97 inhibitor: inhibitors of human p97 ATPase, primary screen, biochemical | 0.42% of 220,000 active | inhibition, % at 8 µM | recombinant p97 ATPase, Kinase-Glo ATP luminescence, 3 h | Transitional endoplasmic reticulum ATPase (Homo sapiens), P55072; in the data active = inhibition above about 15%
Target sequence (P55072 whole entry, looked up): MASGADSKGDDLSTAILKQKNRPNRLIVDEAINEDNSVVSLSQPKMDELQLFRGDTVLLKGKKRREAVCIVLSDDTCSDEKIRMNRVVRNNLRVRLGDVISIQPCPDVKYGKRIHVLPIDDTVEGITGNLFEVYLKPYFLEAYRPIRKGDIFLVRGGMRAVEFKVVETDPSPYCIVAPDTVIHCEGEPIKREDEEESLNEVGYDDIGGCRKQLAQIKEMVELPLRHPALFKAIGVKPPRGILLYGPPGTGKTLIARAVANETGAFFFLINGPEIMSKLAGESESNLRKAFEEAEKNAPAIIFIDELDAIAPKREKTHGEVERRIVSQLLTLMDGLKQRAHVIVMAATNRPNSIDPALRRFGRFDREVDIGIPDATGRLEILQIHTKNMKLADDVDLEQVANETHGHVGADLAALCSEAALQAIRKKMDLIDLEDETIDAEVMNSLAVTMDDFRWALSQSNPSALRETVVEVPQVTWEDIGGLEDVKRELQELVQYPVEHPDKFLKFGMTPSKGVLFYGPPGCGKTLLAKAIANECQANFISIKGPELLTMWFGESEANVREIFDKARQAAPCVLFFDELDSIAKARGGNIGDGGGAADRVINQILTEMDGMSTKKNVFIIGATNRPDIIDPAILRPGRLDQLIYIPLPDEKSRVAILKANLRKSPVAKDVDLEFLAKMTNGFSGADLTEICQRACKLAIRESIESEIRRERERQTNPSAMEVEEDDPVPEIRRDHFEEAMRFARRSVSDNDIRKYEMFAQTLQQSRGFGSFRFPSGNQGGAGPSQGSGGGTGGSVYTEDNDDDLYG
Of the large screens only hits and unclear results are named; the others gave an inactive call. This is a sample that favours compounds with a hit; in the whole collection about 4.5% have one here.

CCC[n+]1c(C)sc2c(OC)ccc(OC)c21	PfM18AAP inh 28
CC(C)(C)OC(=O)C[C@H]1C/C=C\C[C@H](CC(=O)N[C@H](CO)Cc2ccccc2)C(=O)N[C@H](Cc2ccccc2)COC1=O	none (no result: HCV NS3 hel inh, CHOP inhibitor, PfM18AAP inh, p97 inhibitor)
CCCCCSc1nc2c(c(=O)[nH]c(=O)n2C)n1C(C)C	CHOP inhibitor 89
CCCC(C)c1nnc(NC(=O)CS(=O)(=O)Cc2ccccc2)s1 (stereo unspecified)	none
CCCC(C)c1nnc(NC(=O)CCS(=O)(=O)Cc2ccccc2)s1 (stereo unspecified)	PfM18AAP inh 28.8 (no result: CHOP inhibitor, p97 inhibitor)
Cc1c(F)cccc1NC(=O)CCCCCC1NC(=O)NC1C (stereo unspecified)	none
COc1cccc(-n2nnnc2SCC(=O)N2CCCc3ccccc32)c1	CHOP inhibitor 70
COc1cc([N+](=O)[O-])cc2sc(NC(C)=O)nc12	none
Cc1ccc(N=C2SCCCN2C(=O)c2ccco2)cc1Cl	CHOP inhibitor 80
FC(F)Oc1ccc(/C=N/NC(=S)Nc2cc(C(F)(F)F)ccc2Cl)cc1	CHOP inhibitor 76.2
O=C(CCC(=O)c1ccc(F)cc1)NCC1(N2CCCCC2)CCCCC1	none (no result: HCV NS3 hel inh, CHOP inhibitor, PfM18AAP inh, p97 inhibitor)
CCC(=O)N1CCN(c2nc(-c3ccccc3)c3c(c2C#N)CCCC3)CC1	CHOP inhibitor 73.2
CCC(CC)C(=O)N1CC(=O)Nc2ccc(F)cc2C1c1ccccc1 (stereo unspecified)	none (no result: CHOP inhibitor, p97 inhibitor)
Cc1cc(-c2csc(N)n2)c(C)n1CCc1ccccc1	CHOP inhibitor 81
COc1cc(OC)cc(-c2c(-c3ccc(F)cc3)c3cc(-c4cnc(OC)nc4)ccc3n2C)c1	none (no result: HCV NS3 hel inh, CHOP inhibitor, PfM18AAP inh, p97 inhibitor)
COc1cc(NC(=O)c2csc3c2CCCC3)ncn1	CHOP inhibitor 71.5
CSc1nc(N2CCOCC2)nc2ccc(C)cc12	none (no result: HCV NS3 hel inh, CHOP inhibitor, PfM18AAP inh, p97 inhibitor)
O=C(Nc1nccs1)c1c(O)c2cccc3c2n(c1=O)CCC3	CHOP inhibitor 108
CN1C(=O)CC(Nc2cccc3cccc(N)c23)C1=O (stereo unspecified)	none
O=C(CSc1ncccn1)Nc1ncc(C(F)(F)F)cc1Cl	none
COc1ccc(Oc2nc(-c3ccccc3)ncc2S(=O)(=O)c2ccccc2)cc1	CHOP inhibitor 73
COc1ccc(NC(=O)NC23CC4(C)CC(C)(CC(C)(C4)C2)C3)cc1	CHOP inhibitor 70.3
CC(C)(C)c1ccc(-c2nc(N)nc(N)n2)cc1	none
O=C(Nc1nnc(-c2ccc3c(c2)OCCO3)o1)c1ccc(Cc2ccccc2)cc1	CHOP inhibitor 97
CCOc1ccc(CCNC(=O)c2ccc3ccccc3n2)cc1OCC	none (no result: CHOP inhibitor, p97 inhibitor)
COc1ccc(/C=N/Nc2ccc([N+](=O)[O-])cc2S(=O)(=O)N2CCN(C)CC2)cc1	CHOP inhibitor 71.1
COc1cc(C2C3=C(CC(C)(C)CC3=O)Nc3ccccc3N2C(C)=O)cc(OC)c1OC (stereo unspecified)	none (no result: CHOP inhibitor, p97 inhibitor)
O=C(CCCN1C(=O)/C(=C\c2ccco2)SC1=S)Nc1ccc2ccccc2c1	none
CSCCC(NC(=O)CCNC(=O)c1ccccc1Cl)c1nc2ccccc2[nH]1 (stereo unspecified)	none (no result: HCV NS3 hel inh, CHOP inhibitor, PfM18AAP inh, p97 inhibitor)
CCOC(=O)C1CCN(CC(O)COc2ccc(C(C)(C)C)cc2)CC1 (stereo unspecified)	none
CCn1c(C)cc(/C=C2/NC(=O)N(CC(=O)Nc3cccc(C)c3)C2=O)c1C	none (no result: UPR CHOP act, XBP1 UPR activ)
O=C(Nc1ccccc1)C(c1ccccc1)c1ccccc1	none (no result: CHOP inhibitor, p97 inhibitor)
CCOc1ccc(OCC)c(S(=O)(=O)n2cnc(C)c2)c1	none (no result: CHOP inhibitor, p97 inhibitor)
CCOC(=O)C1=C(COC(=O)CCNS(=O)(=O)c2ccc(C)c(C)c2)NC(=O)NC1C (stereo unspecified)	none (no result: HCV NS3 hel inh, CHOP inhibitor, PfM18AAP inh, p97 inhibitor)
CN1CCN(c2ccccc2NC(=O)c2ccc(OCc3ccccc3)cc2)CC1	none
O=C(NCCC1CCCCN1S(=O)(=O)c1cccs1)C(=O)NCc1ccccc1 (stereo unspecified)	none (no result: HCV NS3 hel inh, CHOP inhibitor, PfM18AAP inh, p97 inhibitor)
CC/C(=N/NC(=O)CNc1ccc(Cl)cc1C)c1ccccc1	CHOP inhibitor 70
C/C(=N\NC(=S)NC1CCCCC1)c1c(F)cccc1F	CHOP inhibitor 80
Cc1ccc(NC(=S)NCCc2ccccc2)nc1	PfM18AAP inh 29
CSc1nc(NCCCN(C)C)c2c3c(sc2n1)CN(C)CC3	PfM18AAP inh 29 (no result: CHOP inhibitor, p97 inhibitor)
CCn1nc(C(=O)NNS(=O)(=O)c2ccc(C)cc2)c2ccccc2c1=O	none (no result: HCV NS3 hel inh, CHOP inhibitor, PfM18AAP inh, p97 inhibitor)
Brc1ccc(/C=N/Nc2nncc(-c3ccccc3)n2)o1	none
O=C(COC(=O)CC1SC(N2CCCC2)=NC1=O)Nc1ccc(Br)cc1 (stereo unspecified)	none (no result: HCV NS3 hel inh, CHOP inhibitor, PfM18AAP inh, p97 inhibitor)
CSc1nc(C)cc(SCC(=O)Nc2ccccc2)n1	none
CC(=O)Nc1c2c(nn1-c1ccc(Cl)cc1)CSC2	none (no result: CHOP inhibitor, p97 inhibitor)
CCn1c(C)cc(/C=C2\SC(=O)N(CC(=O)Nc3ccc(C)c(C)c3)C2=O)c1C	CHOP inhibitor 93.3
Cc1cc(C)nc(N2CCCC(C(=O)NCCc3ccccc3F)C2)n1 (stereo unspecified)	none
CCOc1ccc(NC(=O)COC(=O)C2(C)CC2(Cl)Cl)c([N+](=O)[O-])c1 (stereo unspecified)	CHOP inhibitor 97
CCCC(=O)NC(=S)Nc1ccc(S(=O)(=O)Nc2ccc(OCC)cc2)cc1	none
Cc1ccc2c(c1)NC(=O)C(CC(=O)NCCCN1CCN(c3cc(Cl)ccc3C)CC1)O2 (stereo unspecified)	CHOP inhibitor 79
COc1ccc(Cn2c(C(C)C)nc3sc4ccccc4c(=O)c3c2=O)cc1	CHOP inhibitor 79.1
O=C(/C=C/c1ccc(Br)cc1)NC(=S)NNC(=O)c1ccco1	CHOP inhibitor 76.5
CSc1nc(-c2ccc(Cl)cc2)nn1S(=O)(=O)c1ccccc1	none
Nc1nc(SCC(=O)Nc2ncc(C(F)(F)F)cc2Cl)n[nH]1	PfM18AAP inh 28.3
CCN1C(=O)[C@@H]2Cc3c([nH]c4ccccc34)C(c3cc(OC)c(OC)c(OC)c3)N2C1=S (stereo partly specified)	none (no result: CHOP inhibitor, p97 inhibitor)
CC1CCC(NC(=O)c2ccc(/C=C3\Oc4ccccc4N(C)C3=O)cc2)CC1 (stereo unspecified)	CHOP inhibitor 90.7 (no result: UPR CHOP act, XBP1 UPR activ)
CC(=O)Nc1ccc(S(=O)(=O)NCCC(=O)OCC(=O)c2cccc(Br)c2)cc1	none (no result: HCV NS3 hel inh, CHOP inhibitor, PfM18AAP inh, p97 inhibitor)
COc1cc(/C=C2\SC(c3ccc(C)cc3)=NC2=O)ccc1O	CHOP inhibitor 86
COCCN=C1NN=C(c2ccc(NC(C)=O)cc2)CS1	PfM18AAP inh 28.4
C=C(C)COc1ccc2c3c(c(=O)oc2c1OCC(=C)C)CCC3	CHOP inhibitor 73.2
CCn1c(C)nc2cc(C(=O)NNC(=O)Nc3cccc(Cl)c3)ccc21	PfM18AAP inh 31
CCc1nc2c(cnn2-c2ccc(F)cc2)c(=O)n1-c1ccc(N2CCC(C)CC2)cc1	CHOP inhibitor 78.9
